The text below walks through data of ChEMBL document CHEMBL1124054, “Synthesis and biological activity of ketomethylene-containing nonapeptide analogues of snake venom angiotensin converting enzyme inhibitors” (J Med Chem, 1988).

Starred links: 1 amine or outer side, 2 acyl side, 3 side chain; linkers in the order of their positions; H or OH if unused. Non-standard residues stand in square brackets, D forms with d. Residues, ends and D or L forms follow the SMILES beside them. *: point of attachment. X2 = O=C(CCC(=O)[*:2])[C@H](Cc1ccccc1)N[*:1]; X1 = O=C(CCC(=O)[*:2])[C@@H]1CCCN1[*:1]; X3 = O=C1CCN([*:1])[C@H]1C(=O)[*:2]; Cyclobutanecarbonyl = O=C(C1CCC1)*; pGlu = O=C1CC[C@@H](C(=O)O)N1; Nle = CCCC[C@H](N)C(=O)O

Data set [1] addresses Angiotensin-converting enzyme (Oryctolagus cuniculus) (UniProt P12822). Kind of data set: Inhibition of Angiotensin I converting enzyme from rabbit lung. As to conditions: read-out: I50.
Data set [2] in a line: Time required for 100% degradation by trypsin. It is filed as ADME.
Data set [3] is filed under the species Rattus norvegicus. Kind of data set: Time required for 100% degradation in rat intestinal homogenate. It is filed as ADME. The gist of the method:
(§1)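 Rat small intestine was taken immediately after sacrifice and minced in Krebs Ringer (10 mL/g). Peptide (0.2–0.5 μmol) mixed with homogenate (1.0 mL per μmol), shaken at 37 °C. Degradation followed by TLC.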

For data set [4], the species on record is Rattus norvegicus. Kind of data set: Time required for 100% degradation in rat stomach homogenate. It is filed as ADME. The gist of the method:
(§2)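 Peptide, partially neutralized with 0.1 N HCl, incubated at 37 °C with 150 mg rat stomach homogenate. Breakdown monitored by TLC.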

A further data set deals with chymotrypsin. Kind of data set: Time required for 50% degradation by chymotrypsin. It is filed as ADME. The settings on record: read-out: Time (converted). The gist of the method: (§3)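 Peptide (0.5–1.0 μmol) in 0.1 M Tris, pH 7.8, stirred at room temperature with chymotrypsin (37 units dissolved in 50 mL cold 0.001 N HCl; 0.050 mL per μmol peptide). Degradation followed over time by TLC.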

In the next data set the test system is trypsin. Kind of data set: Time required for 50% degradation by trypsin. It is filed as ADME. As to conditions: read-out: Time.
Data set [5] in a line: Time required for 50% degradation in rat intestinal homogenate. It is filed as ADME. As to conditions: read-out: Time (converted). A digest of the protocol: as §1
The nature of data set [6]: Time required for 50% degradation in rat stomach homogenate. As to conditions: read-out: Time (converted). It is filed as ADME. The gist of the method: as §2
Data set [7] is described as follows: Time required for degradation by pepsin (none). It is filed as ADME.
The subject of another data set is pepsin. Put plainly: Time required for 50% degradation by pepsin. It is filed as ADME. The settings on record: read-out: Time (converted).
A short description of data set [8]: Time required for degradation by chymotrypsin (none). It is filed as ADME. The gist of the method: as §3
The nature of data set [9]: Time required for degradation by trypsin (none). It is filed as ADME.
The test system of data set [10] is Rattus norvegicus. Kind of data set: Inhibition of angiotensin I induced blood pressure in normotensive anesthetized rats at 10 ug/kg (i.v.) for 10 min. It is filed as functional. The gist of the method: (§4)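 Male Sprague-Dawley normotensive rats (290-540 g), pentobarbital-anesthetized (50 mg/kg ip), intubated. Jugular vein cannulated for iv dosing and carotid artery for blood pressure. Control pressor response to angiotensin I (175 ng/kg iv) taken after vehicle (1 mL/kg). Compound given iv in distilled water or 5% sodium bicarbonate. Angiotensin I challenge repeated at 1.5 to 75 min, rise in pressure compared with control.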

Data set [11] has as its system Rattus norvegicus. Kind of data set: Inhibition of angiotensin I induced blood pressure in normotensive anesthetized rats at 10 ug/kg (i.v.) for 1.5 min. It is filed as functional. The gist of the method:
as §4

The test system of data set [12] is Rattus norvegicus. Put plainly: Inhibition of angiotensin I induced blood pressure in normotensive anesthetized rats at 10 ug/kg (i.v.) for 30 min. Type of data set: functional. A digest of the protocol:
as §4

Data set [13] deals with Rattus norvegicus. Put plainly: Inhibition of angiotensin I induced blood pressure in normotensive anesthetized rats at 10 ug/kg (i.v.) for 5 min. Type of data set: functional. The gist of the method: as §4
For data set [14], the system named is Rattus norvegicus. Kind of data set: Inhibition of angiotensin I induced blood pressure in normotensive anesthetized rats at 10 ug/kg (i.v.) for 75 min. Type of data set: functional. As to conditions: in the assay text read “30 ug/kg” for “10 ug/kg”. The gist of the method: as §4
Data set [15] concerns Rattus norvegicus. Put plainly: Inhibition of angiotensin I induced blood pressure in normotensive anesthetized rats at 1 ug/kg (i.v.) for 1.5 min. It is filed as functional. The gist of the method: as §4
The subject of data set [16] is Rattus norvegicus. Kind of data set: Inhibition of angiotensin I induced blood pressure in normotensive anesthetized rats at 1 ug/kg (i.v.) for 10 min. Type of data set: functional. The gist of the method:
as §4

Data set [17] concerns Rattus norvegicus. Kind of data set: Inhibition of angiotensin I induced blood pressure in normotensive anesthetized rats at 1 ug/kg (i.v.) for 30 min. Type of data set: functional. A digest of the protocol: as §4
For data set [18], the system named is Rattus norvegicus. Put plainly: Inhibition of angiotensin I induced blood pressure in normotensive anesthetized rats at 1 ug/kg (i.v.) for 5 min. Type of data set: functional. The gist of the method: as §4
The test system of data set [19] is Rattus norvegicus. Kind of data set: Inhibition of angiotensin I induced blood pressure in normotensive anesthetized rats at 30 ug/kg (i.v.) for 1.5 min. Type of data set: functional. A digest of the protocol:
as §4

In data set [20] the test system is Rattus norvegicus. Put plainly: Inhibition of angiotensin I induced blood pressure in normotensive anesthetized rats at 30 ug/kg (i.v.) for 10 min. Type of data set: functional. A digest of the protocol:
as §4

The subject of data set [21] is Rattus norvegicus. Kind of data set: Inhibition of angiotensin I induced blood pressure in normotensive anesthetized rats at 30 ug/kg (i.v.) for 30 min. It is filed as functional. The gist of the method:
as §4

Data set [22] deals with Rattus norvegicus. Put plainly: Inhibition of angiotensin I induced blood pressure in normotensive anesthetized rats at 30 ug/kg (i.v.) for 5 min. Type of data set: functional. A digest of the protocol: as §4
Data set [23] concerns the target T1, Angiotensin-converting enzyme (Rattus norvegicus, UniProt P47820).
T1 sequence (P47820 whole entry): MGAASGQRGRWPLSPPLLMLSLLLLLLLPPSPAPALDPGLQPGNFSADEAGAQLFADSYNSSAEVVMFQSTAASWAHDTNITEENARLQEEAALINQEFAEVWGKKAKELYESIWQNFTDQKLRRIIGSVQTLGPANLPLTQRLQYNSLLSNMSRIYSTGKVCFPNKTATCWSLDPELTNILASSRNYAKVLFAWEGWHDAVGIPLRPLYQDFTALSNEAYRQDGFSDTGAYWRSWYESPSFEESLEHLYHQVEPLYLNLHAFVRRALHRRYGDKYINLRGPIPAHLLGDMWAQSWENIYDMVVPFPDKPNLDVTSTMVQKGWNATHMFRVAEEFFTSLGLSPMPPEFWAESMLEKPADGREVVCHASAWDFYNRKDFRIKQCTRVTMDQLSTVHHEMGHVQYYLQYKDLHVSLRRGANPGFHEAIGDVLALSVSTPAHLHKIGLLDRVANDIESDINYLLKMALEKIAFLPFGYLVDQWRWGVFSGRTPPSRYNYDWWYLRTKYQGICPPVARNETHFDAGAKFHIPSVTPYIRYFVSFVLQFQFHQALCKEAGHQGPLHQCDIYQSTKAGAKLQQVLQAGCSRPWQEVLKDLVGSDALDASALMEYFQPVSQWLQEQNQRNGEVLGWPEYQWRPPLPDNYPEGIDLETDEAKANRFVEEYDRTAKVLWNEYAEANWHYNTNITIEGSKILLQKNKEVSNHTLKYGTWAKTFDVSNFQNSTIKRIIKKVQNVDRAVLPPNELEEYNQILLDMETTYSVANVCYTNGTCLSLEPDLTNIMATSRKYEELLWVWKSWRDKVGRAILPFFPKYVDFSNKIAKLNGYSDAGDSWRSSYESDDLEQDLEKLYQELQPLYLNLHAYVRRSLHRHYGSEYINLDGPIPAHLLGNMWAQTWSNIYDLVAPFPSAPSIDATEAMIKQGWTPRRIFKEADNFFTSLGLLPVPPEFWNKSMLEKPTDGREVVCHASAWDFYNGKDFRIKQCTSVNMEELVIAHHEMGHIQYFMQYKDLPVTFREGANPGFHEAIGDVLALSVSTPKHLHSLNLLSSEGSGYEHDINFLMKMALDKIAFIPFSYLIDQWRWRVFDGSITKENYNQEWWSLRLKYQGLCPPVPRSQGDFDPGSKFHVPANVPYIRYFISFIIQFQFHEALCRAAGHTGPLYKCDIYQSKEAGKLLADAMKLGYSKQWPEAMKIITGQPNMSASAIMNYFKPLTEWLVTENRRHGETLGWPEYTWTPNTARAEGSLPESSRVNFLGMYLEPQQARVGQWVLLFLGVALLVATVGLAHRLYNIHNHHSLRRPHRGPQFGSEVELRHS
Put plainly: Inhibition of Angiotensin I converting enzyme in normotensive rat. It is filed as functional. As to conditions: read-out: I50 (converted).

With `NCCCCC(NC(=O)C1CCC1)C(=O)NC(Cc1ccccc1)C(=O)CCC(=O)N1CCCC1C(=O)O` (stereo not drawn), the IC50 in [1] was found to be 6 nM.

On to `C[C@H](NC(=O)[C@H](Cc1ccccc1)NC(=O)[C@H](CCCCN)NC(=O)C1CCC1)C(=O)N1CCC[C@H]1C(=O)O` (Cyclobutanecarbonyl-KFAP-OH), for which the IC50 in data set [1] came out at 40 nM.

On to `NCCCC[C@H](NC(=O)[C@@H]1CCCN1C(=O)CNC(=O)[C@@H]1CCCN1C(=O)[C@H](Cc1ccc(O)cc1)NC(=O)C1CCC1)C(=O)N[C@@H](Cc1ccccc1)C(=O)NCC(=O)N1CCC[C@H]1C(=O)O` (Cyclobutanecarbonyl-YPGPKFGP-OH), for which the Time in data set [2] worked out at 20 min; in the data set filed under Rattus norvegicus [3], 40 min; in the data set listed under Rattus norvegicus [4], 5 h; in data set [7], 24 h. Besides, the half-life in the data set on chymotrypsin was 22 h; in the data set on trypsin, less than 5 min; in data set [5], 0.333 h; in data set [6], greater than 1 h. Also, the IC50 in data set [1] amounted to 340 nM.

With `CCCC[C@H](NC(=O)[C@@H]1CCCN1C(=O)CCC(=O)[C@@H]1CCCN1C(=O)[C@H](Cc1ccc(O)cc1)NC(=O)C1CCC1)C(=O)N[C@@H](Cc1ccccc1)C(=O)CCC(=O)N1CCC[C@H]1C(=O)O` (Cyclobutanecarbonyl-Y[X1]P[Nle][X2]P-OH), the Time in the data set filed under Rattus norvegicus [3] was 1380 min; in [8] it was 24 h; in data set [9] it was 24 h. The values for the half-life (with pepsin; in data set [5]; in data set [6]) were 3 h, 7 h and 5 h, respectively. The Inhibition over time with Rattus norvegicus [10] is listed as 14.5%; in the data set with Rattus norvegicus [11], 64.3%; with Rattus norvegicus [12] it was 0%; in the data set on Rattus norvegicus [13], 27.5%; in the data set with Rattus norvegicus [14] it was 0%; with Rattus norvegicus [15], 26.3%. The Inhibition over time was found to be 24.3% in the data set on Rattus norvegicus [16]; 22.4% in the data set with Rattus norvegicus [17]; 25.6% in the data set with Rattus norvegicus [18]; 88.5% with Rattus norvegicus [19]; 37% in the data set with Rattus norvegicus [20]; 30.8% with Rattus norvegicus [21]. The molecule further had an Inhibition over time with Rattus norvegicus [22] of 59.8%. Also, the IC50 in [1] was 8 nM.

For the molecule `C[C@H](NC(=O)[C@H](Cc1ccccc1)NC(=O)[C@H](CCCCN)NC(=O)[C@@H]1NCCC1=O)C(=O)N1CCC[C@H]1C(=O)O` (H-[X3]KFAP-OH), the IC50 in data set [23] is 87.3 nM.

As for `NCCCC[C@H](NC(=O)[C@@H]1CCC(=O)N1)C(=O)N[C@@H](Cc1ccccc1)C(=O)NCC(=O)N1CCC[C@H]1C(=O)O` ([pGlu]KFGP-OH), the IC50 in [23] is 179 nM.
